# Compound activity: PubChem BioAssay, Broad Institute
# IDH1 R132H inh: IDH1 R132H (human) inhibition; IDH1 R132H reductase, diaphorase/resazurin fluorescence, 60 min; inhibition, % at 10 µM; 0.18% of 70,000 active; O75874; AID 624101; in the data active = inhibition above about 34%; inconclusive = no clear call, values can overlap the other calls; inactive = below about 11%;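 note: 0% = DMSO and 100% = no enzyme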
# Target sequence (O75874 whole entry R132H): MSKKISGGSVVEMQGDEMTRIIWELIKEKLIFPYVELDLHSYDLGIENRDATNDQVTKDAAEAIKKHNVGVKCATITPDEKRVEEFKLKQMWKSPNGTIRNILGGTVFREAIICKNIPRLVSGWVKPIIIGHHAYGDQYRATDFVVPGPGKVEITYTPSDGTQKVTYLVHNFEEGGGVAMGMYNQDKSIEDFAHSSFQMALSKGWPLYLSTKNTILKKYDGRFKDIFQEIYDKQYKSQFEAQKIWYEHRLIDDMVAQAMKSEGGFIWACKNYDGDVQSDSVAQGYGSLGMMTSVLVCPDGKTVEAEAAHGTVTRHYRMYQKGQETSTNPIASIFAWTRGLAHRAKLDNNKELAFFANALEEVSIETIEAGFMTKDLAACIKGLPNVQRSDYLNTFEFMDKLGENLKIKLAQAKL
# Pf Dd2 growth: inhibitors of Plasmodium falciparum Dd2 growth | 2.3% of 94,000 active | AID 1159554 | P. falciparum Dd2 growth, SYBR Green, 72 h; stronger effect = lower value | activity change, % at 10 µM; in the data active = activity change below about -80%; inconclusive = no clear call, values can overlap the other calls
# GASC1 inh: inhibitors of human demethylase GASC-1 KDM4C | Q9H3R0 | GST-KDM4C 2-372, H3K9me3 peptide, LANCE TR-FRET | inhibition, % at 12.5 µM | 0.15% of 96,000 active | AID 720574;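 active = mean replicate inhibition above about 25%, with at least 55% of replicates also reaching it, limit read from the data, passing the limit was not always enough; inconclusive = only one of those two conditions met; inactive = neither condition met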
#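 material = GST-tagged GASC-1 (JMJD2C) catalytic fragment, aa 2-372 | amount = enzyme final amount 10 nM | medium = HEPES buffer, pH 7.5, plus ascorbate | also added = H3K9me3 peptide substrate, Fe(II), 2-oxoglutarate | dosing = single dose | times = 30 min demethylation and 1 h detection at room temperature | detection = LANCE TR-FRET | read-out basis = Fall in 671/618 emission ratio as inhibition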
# T cruzi growth-1: T. cruzi proliferation inhibition; T. cruzi beta-gal in NIH3T3, GalScreen luminescence, 90 h; inhibition, % at 8.34 µM; 5.9% of 77,000 active;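 active = mean inhibition above about 93%, with at least 55% of replicates each passing it, limit read from the data, passing the limit was not always enough; inconclusive = only one of those two conditions holds; inactive = neither condition holds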
# T cruzi growth-2: blocks T. cruzi growth in NIH3T3 host cells; shares compounds with T cruzi growth-1; T. cruzi beta-gal in NIH3T3, GalScreen luminescence, 90 h; inhibition, % at 8.35 µM; 72% of 5,600 active; AID 651739;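 active = mean replicate inhibition above about 95% and at least 55% of replicates individually reaching it, limit read from the data; inconclusive = only one of the two criteria is met; inactive = neither criterion is met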
# T cruzi growth-3: inhibitors of T. cruzi proliferation | shares compounds with T cruzi growth-1 | T. cruzi beta-gal in NIH3T3, GalScreen luminescence, 90 h | inhibition, % at 2.09 µM | 21% of 5,600 active;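 active = mean inhibition above about 95%, with at least 55% of replicates also reaching it, limit read from the data; inconclusive = meets just one of the two conditions; inactive = meets neither condition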;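 note: plate controls were neutral control median for no effect and positive control median for full effect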
# NIH3T3 tox: NIH/3T3 (mouse) viability loss | NIH/3T3 viability, CellTiter-Glo ATP luminescence, 90 h | 14% of 5,600 active | shares compounds with T cruzi growth-1 | cytotoxicity (signal decrease), % at 8.35 µM | AID 651742;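 active = mean signal decrease across replicates above about 35% based on untreated-well scatter, with enough replicates individually passing, limit read from the data; inconclusive = no rule stated though some were filed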;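 note: 0% = median of neutral control wells and 100% = median of positive control wells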
# NIH3T3 tox 2: NIH/3T3 (mouse) viability loss | shares compounds with T cruzi growth-1 | NIH/3T3 viability, CellTiter-Glo ATP luminescence, 90 h | inhibition, % at 24.9 µM | AID 651744 | 56% of 5,600 active;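 active = mean loss of cell viability signal at or above a set limit, and enough replicates individually reaching it; inconclusive = meets only the mean limit or only the replicate share; inactive = meets neither condition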;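 note: 0% = median of neutral control wells and 100% = median of positive control wells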
# Active calls of the source: *; ? = inconclusive; / = no result shown; ! = not confirmed by another sample. Sampled rows, rich in hits. Any-hit rate of the full collection: about 5.8%.
SMILES,IDH1 R132H inh,Pf Dd2 growth,GASC1 inh,T cruzi growth-1,T cruzi growth-2,T cruzi growth-3,NIH3T3 tox,NIH3T3 tox 2
Cc1ccc(C)c(NC(=O)Cn2cnc3ccccc3c2=O)c1,0,/,/,/,/,/,/,/
C[C@H](CO)N1C[C@H](C)[C@@H](CN(C)S(=O)(=O)c2ccccc2)OCCCC[C@H](C)Oc2ccc(NC(=O)Nc3ccc(F)cc3)cc2C1=O,1,-61,-1,109*,106*,59,-3,14
COc1cc(C2c3c(cc(OC)c(O)c3O)CC(CO)C2CO[C@@H]2O[C@H](C(=O)O)[C@@H](O)[C@H](O)[C@H]2O)cc(OC)c1O (stereo not given in full),-1,/,/,/,/,/,/,/
C/C=C/c1ccc2c(c1)O[C@H](CN(C)Cc1cccnc1)[C@H](C)CN([C@H](C)CO)S2(=O)=O,0,9,-1,39,/,/,/,/
CC(C)NC(=O)Nc1ccc2c(c1)C(=O)N([C@@H](C)CO)C[C@@H](C)[C@H](CN(C)C(=O)NC1CCCCC1)OCCCC[C@@H](C)O2,2,-51,-2,97*,38,-5,10,-1
O=C(C1CCOCC1)N1CC[C@@H]2[C@H]1c1cc(-c3cccc(F)c3)ccc1N[C@@H]2CO,/,5,-1,49,/,/,/,/
C[C@@H]1CN([C@H](C)CO)C(=O)c2cc(NC(=O)Cc3ccccc3)ccc2O[C@@H](C)CCCCO[C@@H]1CN(C)Cc1ccc(Cl)c(Cl)c1,/,-55,0,91,/,/,/,/
C[C@H]1CN([C@@H](C)CO)S(=O)(=O)c2ccc(C3=CCCCC3)cc2O[C@H]1CN(C)C(=O)C1CCCCC1,/,-47,-2,123*,104*,91,-15,107*
O=C(c1ccccn1)N1CC(=O)N2[C@H](CO)[C@@H](c3ccc(C#Cc4ccccc4)cc3)[C@@H]2C1,/,-27,-2,/,/,/,/,/
C[C@H]1CN([C@@H](C)CO)S(=O)(=O)c2ccc(C#Cc3ccc(F)cc3)cc2O[C@H]1CN(C)S(C)(=O)=O,-2,-36,1,118*,105*,59,20,2
CCCNC(=O)N1[C@H](CN(C)C(C)=O)[C@@H](c2ccc(C3=CCCC3)cc2)[C@@H]1CO,/,4,3,?,-9,-21,-2,2
Cc1ccccc1-c1ccc([C@@H]2[C@H](CO)N3CCCCN(C(=O)CN4CCOCC4)C[C@@H]23)cc1,/,-34,2,101*,84,47,36*,32*
Cc1noc(C)c1S(=O)(=O)Nc1ccc2c(c1)C(=O)N([C@H](C)CO)C[C@H](C)[C@@H](CN(C)Cc1ccc(C(=O)Nc3ccccc3N)cc1)OCCCC[C@@H](C)O2,/,?,1,/,/,/,/,/
C[C@@H]1CCCCO[C@@H](CN(C)S(=O)(=O)c2ccc(Cl)cc2)[C@H](C)CN([C@@H](C)CO)C(=O)c2cc(NC(=O)NC3CCCCC3)ccc2O1,/,/,16,100*,111*,85,9,11
C[C@H](CO)N1C[C@H](C)[C@@H](CN(C)Cc2ccccc2)OCCCC[C@H](C)Oc2ccc(NC(=O)NC3CCCCC3)cc2C1=O,/,-14,-1,?,?,54,15,48*
O=C(C1CCCC1)N1CCCCN2[C@H](CO)[C@@H](c3ccc(-c4cccc(F)c4)cc3)[C@@H]2C1,/,-22,/,104*,98*,115*,42*,106*
C[C@H]1CN([C@@H](C)CO)C(=O)c2cc(C#Cc3ccccc3F)cnc2O[C@H]1CN(C)S(=O)(=O)c1ccccc1F,0,-39,-4,97*!,107*,77,60*,40*
C[C@@H]1CCCCO[C@@H](CN(C)Cc2ccc(Cl)c(Cl)c2)[C@@H](C)CN([C@H](C)CO)C(=O)c2cc(NC(=O)Nc3cccc4ccccc34)ccc2O1,-1,-18,1,120*,103*,77,-13,-17
COc1ccc(S(=O)(=O)N2CCCCN3[C@H](C2)[C@H](c2ccc(C#CC(C)C)cc2)[C@@H]3CO)cc1,/,-24,-1,118*,107*,105*,1,69*
C[C@H](CO)N1C[C@H](C)[C@H](CN(C)S(=O)(=O)c2ccc(Cl)cc2)OCCCC[C@H](C)Oc2ccc(NC(=O)Nc3ccc4c(c3)OCO4)cc2C1=O,/,-69,-1,104*,103*,102*,-2,16
COc1ccc(NC(=O)N2CCCCN3[C@H](CO)[C@H](c4ccc(C5=CCCC5)cc4)[C@@H]3C2)cc1,/,-18,/,117*,96*,107*,1,?
CC(C)(C)c1ccc(S(=O)(=O)N2CCN(c3ccc([N+](=O)[O-])c(NCc4cccnc4)c3)CC2)cc1,0,/,/,/,/,/,/,/
C[C@@H]1CN([C@H](C)CO)S(=O)(=O)c2ccc(-c3ccccc3F)cc2O[C@H]1CN(C)Cc1cccnc1,0,-51,5,95,/,/,/,/
O=C(NO)c1ccc(C(=O)N/N=C/c2ccc3c(c2)OCCO3)cc1,0,/,/,/,/,/,/,/
O=C(C[C@H]1CC[C@H]2[C@@H](COC[C@@H](O)CN2Cc2cccc(-c3ccncc3)c2)O1)N1CCCCC1,/,-18,-1,109*,59,-13,-23,-5
C[C@H]1CN([C@@H](C)CO)C(=O)c2cccc(NC(=O)c3nc4ccccc4s3)c2O[C@@H]1CN(C)Cc1ccc(C(=O)Nc2ccccc2N)cc1,0,-89*,0,106*,107*,92,11,?
O=C(CCNc1ccc(Oc2ccccc2)cc1)c1ccco1,0,/,/,/,/,/,/,/
Cc1cc(C)cc(N(CC(=O)Nc2ccc(C(N)=O)cc2)S(C)(=O)=O)c1,0,/,/,/,/,/,/,/
Cc1ccc(-c2ccc3c(c2)O[C@H](CN(C)Cc2ccncc2)[C@@H](C)CN([C@H](C)CO)S3(=O)=O)cc1,0,-90*,0,122*,99*,103*,75*,105*
